Source: PubChem BioAssay
Shown are actives, neighbours in structure and some others; about 2.3% of the full set was active somewhere.
STEP inh: blocks human striatal-enriched tyrosine phosphatase. recombinant STEP, OMFP fluorogenic substrate, fluorescence. P54829. actives 0.25% (n = 360,000). inhibition, % at 20 µM. AID 588621;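 active means inhibition at 20 µM, scaled per plate between control wells, above about 37%, limit read from the data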
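System: STEP (striatal-enriched tyrosine phosphatase) enzyme, cell-free; medium: Bis-Tris pH 6.0 buffer with DTT, detergent; dosing: 20 µM, 1% DMSO; times: reaction 20 min, ambient temperature; detection: fluorescence, 480/540 nm; read-out basis: normalized % inhibition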
DNMT1 inh: DNMT1 (human) enzyme inhibition; inhibition (reported as % activation of signal), % at 10 µM; actives 0.83% (n = 360,000); P26358; AID 588458; DNMT1 molecular beacon, Hinp1I cleavage, fluorescence; in the data active means inhibition above about 50%
Scp1 inh: Scp-1 (human) phosphatase inhibition | Q9GZU7 | AID 493091 | Recombinant Scp1, phosphopeptide, malachite green phosphate absorbance | actives 0.88% (n = 340,000) | inhibition, % at 20 µM;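 active means inhibition above about 50% at 20 µM, limit read from the data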
Target sequence (Q9GZU7 76-261 limits assumed): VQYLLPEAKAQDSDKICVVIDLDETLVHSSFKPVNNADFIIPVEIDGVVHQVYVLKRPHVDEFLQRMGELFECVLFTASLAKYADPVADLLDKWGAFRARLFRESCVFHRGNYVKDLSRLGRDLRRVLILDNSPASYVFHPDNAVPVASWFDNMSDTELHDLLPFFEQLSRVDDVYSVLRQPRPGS
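System: SCP-1 catalytic domain; Reagent: Phospho 17-mer peptide substrate; Doses: one concentration, 20 µM, with 1.0% DMSO; Incubation: 45 min room-temperature reaction, 5 min colour, 30 min stabiliser; Signal: Phosphate-binding colour reagent, absorbance read at 630 nm.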
Rpn11 block: blocks the human proteasome subunit Rpn11; O00487; human 26S proteasome, Ub4-pepOG fluorescence polarization; 20S core pre-blocked with epoxomicin; inhibition, % at 20 µM; actives 0.59% (n = 360,000);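 active means inhibition at 20 µM, scaled to each plate's controls, above about 33%, limit read from the data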
Target sequence (O00487 whole entry, looked up): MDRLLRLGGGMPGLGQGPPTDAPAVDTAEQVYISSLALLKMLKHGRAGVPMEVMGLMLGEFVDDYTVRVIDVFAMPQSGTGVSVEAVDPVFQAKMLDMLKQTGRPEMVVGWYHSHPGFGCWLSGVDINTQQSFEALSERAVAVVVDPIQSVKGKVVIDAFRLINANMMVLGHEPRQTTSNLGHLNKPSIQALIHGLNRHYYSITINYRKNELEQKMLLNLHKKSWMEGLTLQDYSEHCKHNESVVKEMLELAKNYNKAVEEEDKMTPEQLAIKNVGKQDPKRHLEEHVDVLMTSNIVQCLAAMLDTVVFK
SUMO1-SIM PPI: modulators of human SUMO1-mediated protein-protein interactions | P63165 | SUMO1 binding to a labelled peptide, TR-FRET, 1 h | inhibition, % at 20 µM | actives 0.33% (n = 360,000) | AID 602429; in the data active means inhibition above about 37%
LMPTP inh: blocks human LMPTP phosphatase; recombinant LMPTP-A, OMFP fluorogenic substrate, fluorescence intensity; inhibition, % at 20 µM; actives 0.22% (n = 360,000); AID 651560;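 active means compounds that cut the enzyme signal by at least half of the control window in the single-dose screen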
Target sequence (P24666 whole entry, looked up): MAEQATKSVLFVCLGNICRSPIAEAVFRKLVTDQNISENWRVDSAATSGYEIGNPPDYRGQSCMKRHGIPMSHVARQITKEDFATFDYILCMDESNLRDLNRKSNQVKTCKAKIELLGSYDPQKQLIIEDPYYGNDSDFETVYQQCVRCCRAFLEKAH
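Test system – LMPTP-A enzyme · Amount – LMPTP-A at 0.625 nM final in the reaction · Buffer or medium – Bis-Tris pH 6.0, DTT, detergent · Reagent – OMFP 400 µM · Doses – single 20 µM dose · Schedule – reaction 50 min, room temperature, dark · Detection – fluorescence intensity of OMFP turnover product · Evaluation – percent inhibition versus substrate-only and uninhibited controls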
Scp-1 conf: Scp-1 (human) inhibition, single-dose confirmed; shares compounds with Scp1 inh; recombinant SCP-1 catalytic domain, phosphate release, malachite green absorbance; actives 61% (n = 2,500); AID 540281; inhibition, % at 20 µM
Scp-1 MG ctr: colorimetric interference in Scp-1 counter-screen; shares compounds with Scp1 inh; Colorimetric interference counterscreen, malachite green absorbance 630 nm; apparent inhibition (interference), % at 20 µM; 2,500 tested, under 10 active; AID 540313;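 further: compounds added after enzyme reaction finished so only phosphate colour detection is probed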
Scp1 DSF: binds human Scp-1, shifting its melting temperature. shares compounds with Scp1 inh. actives 25% (n = 1,500). Recombinant SCP1, Sypro Orange thermal shift Tm. thermal shift relative to vanadate control, % at 40 µM;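 active means substances whose mean melting-temperature shift, as a percentage of the reference inhibitor's shift, reaches about 5.3%, limit read from the data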
Large screens that a line does not name were inactive (follow-up assays come after a bar, where shown).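 How the source made its calls, unless noted: active means inhibition of at least 30% at 20 µM; inactive means the rest.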

O=C1NC2c3c(Cl)sc(Cl)c3C(=O)C2O1 (stereo unspecified)	DNMT1 inh 91, Scp1 inh 79 | Scp-1 conf 71 | Scp-1 MG ctr inactive | Scp1 DSF 18
O=C1NCCSC1c1ccccc1 (stereo unspecified)	none
Cc1cc(NC(=O)CSc2nc3[nH]c(=O)cc(O)c3s2)ccc1Br	none
O=C(O)Cc1ccc(N=Nc2c(O)c(C(=O)O)cc3ccccc23)cc1	DNMT1 inh 61.0, Scp1 inh 50.3 | Scp-1 conf 72.6 | Scp-1 MG ctr inactive | Scp1 DSF 27.9
Cc1cc(=O)oc(C)c1C(=O)NNC(=O)C1(C)CC1Br (stereo unspecified)	none
CCN(CC)CCNC(C(=O)Nc1cc(C(F)(F)F)ccc1Cl)c1ccccc1 (stereo unspecified)	Scp1 inh 91 | Scp-1 conf 91 | Scp-1 MG ctr inactive | Scp1 DSF inactive
COc1ccccc1CNC(=O)c1cnccn1	Scp1 inh 56 | Scp-1 conf 57 | Scp-1 MG ctr inactive | Scp1 DSF inactive
C=CC1=C(C(=O)O)N2C(=O)[C@@H](NC(=O)/C(=N\O)c3csc(N)n3)[C@H]2SC1 (stereo in doubt)	STEP inh 73, DNMT1 inh 89, Scp1 inh 98, SUMO1-SIM PPI 63, LMPTP inh 79 | Scp-1 conf 60 | Scp-1 MG ctr inactive | Scp1 DSF inactive
Cc1nc(SCC(=O)N2CCCCC2)c2c(C)c(C)sc2n1	none
O=C(COc1ccc(Cl)cc1Cl)N/N=C/c1cccnc1	none
O=C(C[C@H]1C[C@H](C(=O)N2CCCCC2)[C@@]2(CCc3ccccc3)c3[nH]c4ccc(Cl)cc4c3CCN2C1=O)NCCN1CCOCC1	none
CCOc1ccc(NC(=O)CCC(=O)NNC(=O)c2ccc(Br)o2)cc1	none
CN(C)CCNC(=O)Cn1ccc2cc(S(=O)(=O)N3CCCCCC3)ccc21	none
CC[C@]1(C(=O)OC)[C@H]2C(=O)N(Cc3ccccc3)C(=O)[C@H]2[C@H]2CN(C)C(=NCc3ccccc3)N21	none
CC(=O)Nc1ccc(NC(=O)C(C)Oc2ccccc2C(=O)NCc2ccccc2)cc1 (stereo unspecified)	none
CN1/C(=C/c2cccc[n+]2CCO)Sc2ccccc21	Scp1 inh 103.0 | Scp-1 conf inactive | Scp-1 MG ctr inactive
O=C1CC(=O)N2N=C(c3ccc([N+](=O)[O-])cc3)SC2=N1	Scp1 inh 69 | Scp-1 conf 68 | Scp-1 MG ctr inactive | Scp1 DSF 6.2
C[C@H]1O[C@@H](n2cc(F)c(=O)[nH]c2=O)[C@H](O)[C@@H]1O	none
COc1cc(OC)c(C2C(C#N)=C(N)OC3=C2C(=O)CC(C)(C)C3)cc1OC (stereo unspecified)	none
CCN(CC)c1ccc(/C=C2\C(=O)c3ccc(C(=O)O)cc3C2=O)cc1	none (not shown: Rpn11 block)
COc1ccc(C2C(C#N)=C(N)OC3=C2C(=O)CC(C)(C)C3)c(OC)c1OC (stereo unspecified)	Scp1 inh 51 | Scp-1 conf inactive | Scp-1 MG ctr inactive
CCCCCc1nnc(NC(=O)NS(=O)(=O)c2ccc(C)cc2)s1	none
Cc1ccc(S(=O)(=O)N2CCC(=O)N([C@H](COC(=O)Nc3ccccc3)Cc3ccccc3)CC2)cc1	none (no result: STEP inh, DNMT1 inh, Scp1 inh, Rpn11 block)
O=C(CCCOc1ccc(Cl)cc1Cl)N/N=C/c1cccc([N+](=O)[O-])c1	Scp1 inh 92 | Scp-1 conf 55 | Scp-1 MG ctr inactive | Scp1 DSF inactive
COc1cc(/C=C(/C#N)c2nc3ccccc3[nH]2)ccc1OCC(=O)Nc1ccccc1C(C)C	none
COc1ccc(-c2coc3c(C)c4oc(=O)c(CC(=O)O)c(C)c4cc23)cc1	none
O=C(NCc1c(Cl)cccc1Cl)c1[nH]c(C(F)(F)F)nc1-c1ccccc1	none (no result: Scp1 inh)
c1ccc(Nc2c(-c3ccco3)nc3ccccn23)cc1	none
COC(=O)c1ccc(C23CC4(C2)[C@H](CN(Cc2cccnc2)[C@@H]4c2ccccc2)C3c2ccc(C(F)(F)F)cc2)cc1 (stereo partly specified)	none (no result: STEP inh, DNMT1 inh, Rpn11 block, SUMO1-SIM PPI, LMPTP inh)
O=C(O)Cn1nc2c3c(cccc3c1=O)-c1ccccc1-2	none
O=C(Nc1ccc(-c2ccccc2)cc1)c1ccco1	Scp1 inh 59 | Scp-1 conf inactive | Scp-1 MG ctr inactive
Cc1ccc(NC(=O)c2cc(-c3ccc(C)c(C)c3O)n[nH]2)cc1C	Scp1 inh 99 | Scp-1 conf 67 | Scp-1 MG ctr inactive | Scp1 DSF 7.5
O=C(COc1ccc([N+](=O)[O-])cc1)Nc1ccc(C(=O)Nc2ccccc2C(=O)O)cc1	Scp1 inh 64.6 | Scp-1 conf 77.0 | Scp-1 MG ctr inactive | Scp1 DSF 7.5
CCOc1cc(/C=N/N=C2/NC(=O)C(CC(=O)O)S2)ccc1OCc1ccc(Cl)cc1 (stereo unspecified)	Scp1 inh 75.4 | Scp-1 conf 68.8 | Scp-1 MG ctr inactive | Scp1 DSF inactive
O=C(O)CCCCCn1c(O)c(C=C2N=c3ccccc3=N2)sc1=S	Scp1 inh 74 | Scp-1 conf 91 | Scp-1 MG ctr inactive | Scp1 DSF 10
Cc1cnc(C(=O)OCc2nc3ccsc3c(=O)[nH]2)cn1	Scp1 inh 65 | Scp-1 conf 64 | Scp-1 MG ctr inactive | Scp1 DSF 11
CCc1ccc(NC(=O)CC2C(=O)NCCN2C(=O)c2ccc(F)cc2)cc1 (stereo unspecified)	none | Scp-1 conf inactive | Scp-1 MG ctr inactive
C=CCOc1ccc(/C=C\c2nc(O)c([N+](=O)[O-])c(=O)[nH]2)cc1OCC	Scp1 inh 99 | Scp-1 conf 45 | Scp-1 MG ctr inactive | Scp1 DSF inactive
O=C(N/N=C/c1ccco1)c1cccc(N2Cc3ccccc3C2)c1	DNMT1 inh 80, Scp1 inh 79 | Scp-1 conf 46 | Scp-1 MG ctr inactive | Scp1 DSF 11
COc1ccc(CCNC(=O)COC(=O)c2cc(=O)[nH]c3ccccc23)cc1	none
CC1CCCC(NS(=O)(=O)c2cc3c(cc2Cl)NC(=O)CO3)C1C (stereo unspecified)	none
N#CC(C(=O)Nc1ccccc1)=C1Nc2ccccc2N1	none
OC[C@H]1O[C@@H](c2nc(-c3ccccc3Br)no2)[C@H](O)[C@@H](O)[C@H]1O	none (no result: Scp1 inh)
COC(=O)Cn1c(=O)c2c(nc3n2CC(C)CN3c2ccc(C)c(C)c2)n(C)c1=O (stereo unspecified)	none
